pEC50: −log10 of the molar value. In brackets after ≈: the same amount, converted by molar mass. Activity calls are given as the source filed them. The calls are words filed in the database; no cut-off is given here.
Key:
Huh-7 [1] = experiment: Cellular uptake in human HuH7 cells assessed as compound remaining in culture media at 10 uM after 1 hrs by HPLC-mass spectrophotometric analysis; type: ADME, cell-based; details: huh-7, 1 h
MCF7 [2] = experiment: Cell cycle arrest in human MCF7 cells assessed as increase in apoptotic cells in sub-G1 phase at 30 uM after 14 hrs by propidium iodide staining based flow cytometric analysis relative to quercetin; type: functional
MCF7 [3] = experiment: Cellular uptake in human MCF7 cells assessed as compound remaining in cell lysates at 10 uM after 1 hr by HPLC-mass spectrophotometric analysis; type: ADME, cell-based, Lysate; details: mcf7, 1 h
Procedure, shortened: (§1)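 Cells (MCF-7 or Huh-7) seeded at 10⁵ cells/well and grown 24 h (37 °C, 5% CO₂), then exposed to 10 μM compound. Media and washed, trypsinised, sonicated and filtered lysates analysed by HPLC at 1 and 12 h. Peaks collected and identified by MALDI-TOF MS; content given as percentage of integrated HPLC peak area.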

HS27 = experiment: Antiproliferative activity against human HS27 cells after 24 hrs by MTT assay; type: cell-based; details: HS27, 24 h
Procedure, shortened: (§2)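 Cells seeded at 5 × 10³ per well in complete DMEM and grown 1 day at 37 °C, 5% CO₂. Compounds in DMSO diluted to 0.1–50 μM in medium, no ascorbic acid added. […] Each experiment run in triplicate and repeated three times.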

HCT-116 [4] = experiment: Antiproliferative activity against human HCT116 cells after 24 hrs by MTT assay in presence of antioxidative stabilizer ascorbic acid; type: functional, cell-based
Procedure, shortened: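 HCT116 cells seeded at 5 × 10³ cells/well in complete DMEM and grown 1 day (37 °C, 5% CO₂). Compounds were dissolved in DMSO and diluted to 0.1–50 μM in medium containing ascorbic acid. Viability read by MTT after 24 h; triplicate wells, three independent repeats.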

MCF7 [5] = experiment: Cellular uptake in human MCF7 cells assessed as compound remaining in cell lysates at 10 uM after 12 hr by HPLC-mass spectrophotometric analysis; type: ADME, cell-based, Lysate; details: mcf7, 12 h; procedure, shortened: as §1
MCF7 [6] = experiment: Cellular uptake in human MCF7 cells assessed as compound remaining in culture media at 10 uM after 1 hr by HPLC-mass spectrophotometric analysis; type: ADME, cell-based; details: mcf7, 1 h; procedure, shortened: as §1
[7] = Chemical stability of the compound in cell-free DMEM culture media assessed as half life by HPLC analysis in presence of FBS; type: physicochemical; details: cell-free DMEM culture medium with FBS
Procedure, shortened: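 50 μM in FBS-supplemented DMEM, diluted from 10 mM DMSO stock, no ascorbic acid, cell-free, 37 °C and 5% CO₂. Media sampled at time points up to 24 h and stored at −80 °C. Half-life determined by HPLC.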

[8] = Solubility of the compound in cell-free DMEM media assessed as forward light scattering by compound by microplate neplhelometric analysis in presence of FBS; type: physicochemical; details: cell-free DMEM medium with FBS
Procedure, shortened: (§3)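 Stocks in DMSO diluted to final 5–500 μM in DMEM, with or without FBS, at 1% DMSO. Forward light scattering measured by laser microplate nephelometry; solubility limit taken from the onset of scattering.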

HCT-116 [9] = experiment: Cellular uptake in human HCT116 cells assessed a bright fluorescence light at 5 uM after 1 hr by fluorescence microscopic analysis; type: ADME, cell-based; details: hct-116, 1 h
[10] = Aqueous solubility of the compound in PBS assessed as forward light scattering by compound by microplate neplhelometric analysis; type: physicochemical
Procedure, shortened: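 Nephelometric solubility. DMSO stocks diluted in PBS (pH 7.4), 1% DMSO final, to 5–500 μM. Forward light scattering read in microplates to find the highest concentration free of scatter.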

[11] = Chemical stability of the compound in buffer at pH 2 assessed as half life by HPLC analysis; type: physicochemical
Procedure, shortened: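 Compound incubated in pH 2.0 buffer without antioxidant stabiliser. Remaining parent followed by HPLC to derive the half-life.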

HCT-116 [12] = experiment: Antiproliferative activity against human HCT116 cells after 24 hrs by MTT assay; type: functional, cell-based; details: HCT-116, 24 h; procedure, shortened: as §2
MCF7 [13] = experiment: Antiproliferative activity against human MCF7 cells after 24 hrs by MTT assay; type: functional, cell-based; details: MCF7, 24 h; procedure, shortened: as §2
DU-145 = experiment: Antiproliferative activity against human DU145 cells after 24 hrs by MTT assay; type: functional, cell-based; details: DU-145, 24 h; procedure, shortened: as §2
[14] = Chemical stability of the compound in PBS buffer at pH 7.4 assessed as half life by HPLC analysis; type: physicochemical
Procedure, shortened: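 Compound at 50 μM in PBS pH 7.4 at 37 °C, no stabilizer. Aliquots taken at 0–360 min and analysed by C-18 reverse-phase HPLC with UV detection at 340 nm and an acetonitrile/0.1% formic acid gradient. Half-life derived from the time course.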

Huh-7 [15] = experiment: Cellular uptake in human HuH7 cells assessed as compound remaining in cell lysate at 10 uM after 1 hr by HPLC-mass spectrophotometric analysis; type: ADME, cell-based; details: huh-7, 1 h
[16] = Solubility of the compound in DMEM media assessed as forward light scattering by compound by microplate neplhelometric analysis; type: physicochemical; details: DMEM medium; procedure, shortened: as §3
MCF7 [17] = experiment: Cell cycle arrest in human MCF7 cells assessed as increase in accumulation at S phase at 30 uM after 14 hrs by propidium iodide staining based flow cytometric analysis relative to quercetin; type: functional
MCF7 [18] = experiment: Cellular uptake in human MCF7 cells assessed as compound remaining in culture media at 10 uM after 12 hrs by HPLC-mass spectrophotometric analysis; type: ADME, cell-based; details: mcf7, 12 h; procedure, shortened: as §1
HCT-116 [19] = experiment: Cellular uptake in human HCT116 cells assessed a bright fluorescence light at 5 uM after 12 hrs by fluorescence microscopic analysis; type: ADME, cell-based; details: hct-116, 12 h
MCF7 [20] = experiment: Cell cycle arrest in human MCF7 cells assessed as decrease in accumulation at G0/G1 phase at 30 uM after 12 hrs by propidium iodide staining based flow cytometric analysis relative to quercetin; type: functional; parameters: scale not given: the % may be the effect or the level left
Procedure, shortened: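 MCF-7 cells seeded in 35 mm dishes at 10⁵ cells and grown 12 h at 37 °C, 5% CO₂. Treated 12 h with conjugate at 30 μM, quercetin or 1% DMSO control. Propidium iodide staining, flow cytometry, percentage of cells in each phase.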

[21] = Half life in blood of cancer patient at 400 mg/kg, iv by HPLC analysis; type: ADME, organism-based; parameters: dose 400 mg/kg, route intravenous; details: human
[22] = Permeability of the compound measured on donor plate of PAMPA membrane at 50 uM after 1 hr by HPLC analysis; type: ADME
Procedure, shortened: (§4)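 Precoated PVDF PAMPA plate warmed to room temperature for 30 min. Donor held 50 μM compound in PBS with 5% DMSO; acceptor held PBS. Assembly incubated at room temperature for 1 and 5 h. Donor and acceptor aliquots analysed by HPLC; distribution given as percentage of integrated peak area.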

[23] = Chemical stability of the compound in water assessed as half life by HPLC analysis; type: physicochemical
[24] = Permeability of the compound measured on acceptor plate of PAMPA membrane at 50 uM after 5 hrs by HPLC analysis; type: ADME; procedure, shortened: as §4
[25] = Permeability of the compound measured on acceptor plate of PAMPA membrane at 50 uM after 1 hr by HPLC analysis; type: ADME; procedure, shortened: as §4
[26] = Permeability of the compound measured on donor plate of PAMPA membrane at 50 uM after 5 hrs by HPLC analysis; type: ADME; procedure, shortened: as §4
Huh-7 [27] = experiment: Cellular uptake in human HuH7 cells assessed as intracellular accumulation at 10 uM after 12 hrs by HPLC-mass spectrophotometric analysis; type: ADME, cell-based; details: huh-7, 12 h; procedure, shortened: as §1
Huh-7 [28] = experiment: Cellular uptake in human HuH7 cells assessed as quercetin-sulphate accumulation at 10 uM after 12 hrs by HPLC-mass spectrophotometric analysis; type: ADME, cell-based; details: huh-7, 12 h; procedure, shortened: as §1
MCF7 [29] = experiment: Cell cycle arrest in human MCF7 cells assessed as decrease in accumulation at G0/G1 phase at 50 uM after 12 hrs by propidium iodide staining based flow cytometric analysis relative to untreated control; type: functional; parameters: scale not given: the % may be the effect or the level left
MCF7 [30] = experiment: Cellular uptake in human MCF7 cells assessed as formation of methylated quercetin in cell lysates at 10 uM after 12 hrs by HPLC-mass spectrophotometric analysis; details: mcf7, 12 h
MCF7 [31] = experiment: Cellular uptake in human MCF7 cells assessed as formation of quercetin sulphate in cell lysates at 10 uM after 12 hrs by HPLC-mass spectrophotometric analysis; details: mcf7, 12 h
Huh-7 [32] = experiment: Cellular uptake in human HuH7 cells assessed as methyl-quercetin accumulation at 10 uM after 12 hrs by HPLC-mass spectrophotometric analysis; type: ADME, cell-based; details: huh-7, 12 h; procedure, shortened: as §1
MCF7 [33] = experiment: Cell cycle arrest in human MCF7 cells assessed as increase in accumulation at S phase at 50 uM after 14 hrs by propidium iodide staining based flow cytometric analysis relative to untreated control; type: functional
MCF7 [34] = experiment: Cellular uptake in human MCF7 cells assessed as formation of quercetin glucuronide in cell lysates at 10 uM after 12 hrs by HPLC-mass spectrophotometric analysis; details: mcf7, 12 h
MCF7 [35] = experiment: Cellular uptake in human MCF7 cells assessed as formation of oxidised quercetin in cell lysates at 10 uM after 12 hrs by HPLC-mass spectrophotometric analysis; details: mcf7, 12 h
HCT-116 [36] = experiment: Cellular uptake in human HCT116 cells assessed a bright fluorescence light at 5 uM after 12 hr by fluorescence microscopic analysis in presence of P-glycoprotein inhibitor verapamil; type: ADME, cell-based; details: hct-116, 12 h
HCT-116 [37] = experiment: Cellular uptake in human HCT116 cells assessed a bright fluorescence light at 5 uM after 12 hr by fluorescence microscopic analysis in presence of […]; type: ADME, cell-based; details: hct-116, 12 h

Row | SMILES | Drug uptake (MCF7 [3]) | pEC50 (HS27) | Activity (HCT-116 [4]) | Drug uptake (MCF7 [5]) | Drug uptake (MCF7 [6]) | half-life [7] | solubility kinetic [8] | Drug uptake (HCT-116 [9]) | solubility kinetic [10] | half-life [11] | pEC50 (HCT-116 [12]) | pEC50 (MCF7 [13]) | pEC50 (DU-145) | half-life [14] | solubility kinetic [16] | Drug uptake (HCT-116 [19]) | permeability [22] | permeability [24] | permeability [25] | permeability [26] | other results
1 | CC(C)(C)C(=O)OCOc1cc(O)c2c(=O)c(O)c(-c3ccc(O)c(O)c3)oc2c1 | 21% | < 4.00 | Active | 4% | 62% | 4 h | 200 µM | Active | 5 µM (≈ 2.08 µg/mL) | 7 h | 4.44 | 4.70 | 5.00 | > 72 h | 50 µM (≈ 20.8 µg/mL) | Active | – | – | – | – | Drug uptake (Huh-7 [1]): Active; Activity (MCF7 [2]): Active; Drug uptake (Huh-7 [15]): Active; Activity (MCF7 [17]): 120%; Drug uptake (MCF7 [18]): 12%; Activity (MCF7 [20]): 10%
2 | O=C(O)CNC(=O)Oc1cc(-c2oc3cc(O)cc(O)c3c(=O)c2O)ccc1O [QC-12] | – | – | – | – | – | 0.8 h | > 400 µM | – | > 400 µM | 3 h | – | – | – | 10 h | > 400 µM | – | 6% | 40% | 55% | 18% | half-life [21]: 0.39 h; half-life [23]: 16.9 h
3 | O=c1c(O)c(-c2ccc(O)c(O)c2)oc2cc(O)cc(O)c12 [QUERCETIN] | 7% | < 4.00 | inactive | 17% | 5% | < 0.5 h | – | Active | 100 µM (≈ 30.2 µg/mL) | 7 h | < 4.00 | < 4.00 | < 4.00 | 10 h | – | Not Active | 45% | 6% | 16% | 8% | Drug uptake (Huh-7 [27]): Not Active; Drug uptake (Huh-7 [28]): < 5%; Activity (MCF7 [29]): 21%; Drug uptake (MCF7 [30]): Active; Drug uptake (MCF7 [31]): Active; Drug uptake (Huh-7 [32]): < 5%; Activity (MCF7 [33]): 78%; Drug uptake (MCF7 [34]): Active; Drug uptake (MCF7 [35]): Active; Drug uptake (MCF7 [18]): 5%
4 | CC(C)(C)C(=O)OCOc1c(-c2ccc(O)c(O)c2)oc2cc(O)cc(O)c2c1=O | – | < 4.00 | – | – | – | 52 h | > 400 µM | Not Active | 100 µM (≈ 41.6 µg/mL) | 20 h | < 4.00 | < 4.00 | < 4.00 | > 72 h | 100 µM (≈ 41.6 µg/mL) | Not Active | 87% | 0% | 0% | 74% | Drug uptake (HCT-116 [36]): Not Active; Drug uptake (HCT-116 [37]): Not Active

— ChEMBL document CHEMBL1800065, “Enhanced stability and intracellular accumulation of quercetin by protection of the chemically or metabolically susceptible hydroxyl groups with a pivaloxymethyl (POM) promoiety” (J Med Chem, 2010)
